# Source: ChEMBL document CHEMBL3616441, “Discovery of a Selective and CNS Penetrant Negative Allosteric Modulator of Metabotropic Glutamate Receptor Subtype 3 with Antidepressant and Anxiolytic Activity in Rodents” (J Med Chem, 2015)
# pEC50, pIC50: −log10 of the molar value. The source made the active and inactive calls. The calls are words filed in the database; no cut-off is given here.
# Columns and labels:
# [1] = molecular target: Metabotropic glutamate receptor 5 (Rattus norvegicus) (UniProt P31424); test: Negative allosteric modulation of rat mGlu5 receptor assessed as calcium mobilization by cell based fluorescence assay; format: functional
# Sequence of Metabotropic glutamate receptor 5 (Rattus norvegicus) (P31424 21-1203 limits assumed): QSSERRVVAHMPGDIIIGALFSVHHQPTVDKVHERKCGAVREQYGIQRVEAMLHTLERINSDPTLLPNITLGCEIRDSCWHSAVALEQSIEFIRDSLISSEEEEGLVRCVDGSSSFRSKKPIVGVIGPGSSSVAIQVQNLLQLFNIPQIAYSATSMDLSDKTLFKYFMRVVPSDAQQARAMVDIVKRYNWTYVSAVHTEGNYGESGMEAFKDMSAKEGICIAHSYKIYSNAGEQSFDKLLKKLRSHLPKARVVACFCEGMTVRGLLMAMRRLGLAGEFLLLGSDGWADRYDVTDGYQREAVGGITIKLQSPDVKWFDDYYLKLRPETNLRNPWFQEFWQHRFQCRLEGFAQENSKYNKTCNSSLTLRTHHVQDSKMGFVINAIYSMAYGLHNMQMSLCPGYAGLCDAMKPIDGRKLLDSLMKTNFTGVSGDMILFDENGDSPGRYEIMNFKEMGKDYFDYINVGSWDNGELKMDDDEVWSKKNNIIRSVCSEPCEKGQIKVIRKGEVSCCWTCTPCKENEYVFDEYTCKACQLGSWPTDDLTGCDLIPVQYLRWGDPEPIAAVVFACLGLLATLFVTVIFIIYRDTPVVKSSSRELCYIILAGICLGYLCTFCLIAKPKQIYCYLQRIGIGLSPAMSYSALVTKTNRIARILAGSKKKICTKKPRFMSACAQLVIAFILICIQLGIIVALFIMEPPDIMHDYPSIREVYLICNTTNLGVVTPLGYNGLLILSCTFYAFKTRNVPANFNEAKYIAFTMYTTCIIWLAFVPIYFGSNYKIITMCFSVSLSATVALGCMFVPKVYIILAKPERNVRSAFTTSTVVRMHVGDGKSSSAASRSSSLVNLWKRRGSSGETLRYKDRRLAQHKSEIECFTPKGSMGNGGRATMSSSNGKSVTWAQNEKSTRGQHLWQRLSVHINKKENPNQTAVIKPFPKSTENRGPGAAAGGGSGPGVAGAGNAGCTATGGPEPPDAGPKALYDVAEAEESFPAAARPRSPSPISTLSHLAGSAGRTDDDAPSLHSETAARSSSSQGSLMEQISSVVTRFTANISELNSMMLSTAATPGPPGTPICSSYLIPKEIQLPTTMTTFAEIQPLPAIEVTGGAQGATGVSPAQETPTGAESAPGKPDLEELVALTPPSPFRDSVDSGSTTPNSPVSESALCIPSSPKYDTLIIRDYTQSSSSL
# [2] = molecular target: Metabotropic glutamate receptor 5 (Rattus norvegicus, UniProt P31424); test: Modulation of rat mGlu5 receptor assessed as calcium mobilization by cell based fluorescence assay; format: functional
# Sequence of Metabotropic glutamate receptor 5 (P31424 whole entry): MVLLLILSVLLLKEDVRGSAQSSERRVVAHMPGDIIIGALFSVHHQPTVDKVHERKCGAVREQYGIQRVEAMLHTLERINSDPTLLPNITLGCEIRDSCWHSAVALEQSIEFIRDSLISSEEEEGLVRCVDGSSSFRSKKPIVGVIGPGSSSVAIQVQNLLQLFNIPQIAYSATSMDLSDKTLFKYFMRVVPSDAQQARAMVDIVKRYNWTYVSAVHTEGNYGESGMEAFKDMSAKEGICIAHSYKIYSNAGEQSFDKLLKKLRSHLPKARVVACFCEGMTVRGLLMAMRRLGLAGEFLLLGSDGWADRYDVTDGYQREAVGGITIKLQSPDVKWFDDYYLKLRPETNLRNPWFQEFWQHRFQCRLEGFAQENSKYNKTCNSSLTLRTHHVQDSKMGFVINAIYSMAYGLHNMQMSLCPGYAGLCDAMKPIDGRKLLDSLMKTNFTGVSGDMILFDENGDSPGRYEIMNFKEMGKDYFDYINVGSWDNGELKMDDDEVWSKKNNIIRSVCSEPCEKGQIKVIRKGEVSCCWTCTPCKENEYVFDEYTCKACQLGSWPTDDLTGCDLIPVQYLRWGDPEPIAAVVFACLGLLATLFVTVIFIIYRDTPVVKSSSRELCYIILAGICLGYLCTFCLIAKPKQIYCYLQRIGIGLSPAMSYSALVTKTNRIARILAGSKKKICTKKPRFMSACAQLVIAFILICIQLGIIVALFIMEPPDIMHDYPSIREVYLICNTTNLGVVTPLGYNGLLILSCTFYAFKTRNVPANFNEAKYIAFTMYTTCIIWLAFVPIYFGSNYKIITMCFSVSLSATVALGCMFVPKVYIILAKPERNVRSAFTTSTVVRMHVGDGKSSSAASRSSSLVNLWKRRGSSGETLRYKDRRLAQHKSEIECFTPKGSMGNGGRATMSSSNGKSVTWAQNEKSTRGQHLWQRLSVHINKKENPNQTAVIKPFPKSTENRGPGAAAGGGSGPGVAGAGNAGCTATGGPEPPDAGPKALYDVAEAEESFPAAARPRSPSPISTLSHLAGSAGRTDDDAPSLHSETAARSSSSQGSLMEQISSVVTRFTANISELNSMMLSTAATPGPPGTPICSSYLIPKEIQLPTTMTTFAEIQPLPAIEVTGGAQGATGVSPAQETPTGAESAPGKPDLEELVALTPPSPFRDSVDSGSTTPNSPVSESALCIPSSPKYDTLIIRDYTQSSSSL
# In short: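 Calcium mobilization assay with fluorescence read-out in cells expressing mGlu5; full concentration-response curves; % Glu Max is the amplitude of response with 30 μM test compound as a percentage of the maximal response to 100 μM glutamate; values averaged over n-3.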
# [3] = molecular target: Metabotropic glutamate receptor 5 (Rattus norvegicus) (UniProt P31424); test: Modulation of rat mGlu5 receptor assessed as assessed as calcium mobilization at 30 uM by cell based fluorescence assay; format: functional
# Plasma = test: Fraction unbound in rat plasma; format: ADME, cell-free
# [4] = molecular target: Metabotropic glutamate receptor 3 (Rattus norvegicus) (UniProt P31422); test: Negative allosteric modulation of rat mGlu3 receptor assessed as amplitude response at 30 uM relative to glutamate
# Sequence of Metabotropic glutamate receptor 3 (Rattus norvegicus) (P31422 23-879 limits assumed): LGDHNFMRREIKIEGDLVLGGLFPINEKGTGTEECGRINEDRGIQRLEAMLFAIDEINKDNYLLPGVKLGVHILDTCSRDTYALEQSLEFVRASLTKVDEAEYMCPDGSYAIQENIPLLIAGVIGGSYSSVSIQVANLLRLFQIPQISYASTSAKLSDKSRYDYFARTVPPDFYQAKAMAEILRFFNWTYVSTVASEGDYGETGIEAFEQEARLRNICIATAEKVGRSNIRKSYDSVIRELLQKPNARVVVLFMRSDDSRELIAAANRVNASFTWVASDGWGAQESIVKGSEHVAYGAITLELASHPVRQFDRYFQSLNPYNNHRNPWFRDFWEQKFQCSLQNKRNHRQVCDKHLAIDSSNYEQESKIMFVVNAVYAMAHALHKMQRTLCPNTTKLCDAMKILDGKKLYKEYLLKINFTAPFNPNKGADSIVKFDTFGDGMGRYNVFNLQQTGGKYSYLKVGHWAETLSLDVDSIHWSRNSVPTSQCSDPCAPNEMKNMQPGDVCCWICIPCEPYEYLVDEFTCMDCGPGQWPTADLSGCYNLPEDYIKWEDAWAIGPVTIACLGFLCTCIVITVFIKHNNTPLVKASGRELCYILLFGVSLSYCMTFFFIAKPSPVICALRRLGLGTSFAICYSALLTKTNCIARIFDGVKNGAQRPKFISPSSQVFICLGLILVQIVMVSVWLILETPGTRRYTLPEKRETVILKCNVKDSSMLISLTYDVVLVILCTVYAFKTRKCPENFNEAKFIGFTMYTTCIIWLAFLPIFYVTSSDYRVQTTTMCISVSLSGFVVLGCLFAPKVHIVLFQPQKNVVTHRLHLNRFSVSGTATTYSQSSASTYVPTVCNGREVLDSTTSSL
# In short: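 Calcium mobilization in cell line stably expressing rat mGlu3 with promiscuous Gα15; fluorescence read-out; amplitude of glutamate response with 30 μM test compound expressed as percentage of maximal response (100 μM glutamate); average of n = 3.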
# [5] = molecular target: Metabotropic glutamate receptor 3 (Rattus norvegicus, UniProt P31422); test: Negative allosteric modulation of rat mGlu3 receptor assessed as calcium mobilization by cell based fluorescence assay; format: functional
# Sequence of Metabotropic glutamate receptor 3 (P31422 whole entry): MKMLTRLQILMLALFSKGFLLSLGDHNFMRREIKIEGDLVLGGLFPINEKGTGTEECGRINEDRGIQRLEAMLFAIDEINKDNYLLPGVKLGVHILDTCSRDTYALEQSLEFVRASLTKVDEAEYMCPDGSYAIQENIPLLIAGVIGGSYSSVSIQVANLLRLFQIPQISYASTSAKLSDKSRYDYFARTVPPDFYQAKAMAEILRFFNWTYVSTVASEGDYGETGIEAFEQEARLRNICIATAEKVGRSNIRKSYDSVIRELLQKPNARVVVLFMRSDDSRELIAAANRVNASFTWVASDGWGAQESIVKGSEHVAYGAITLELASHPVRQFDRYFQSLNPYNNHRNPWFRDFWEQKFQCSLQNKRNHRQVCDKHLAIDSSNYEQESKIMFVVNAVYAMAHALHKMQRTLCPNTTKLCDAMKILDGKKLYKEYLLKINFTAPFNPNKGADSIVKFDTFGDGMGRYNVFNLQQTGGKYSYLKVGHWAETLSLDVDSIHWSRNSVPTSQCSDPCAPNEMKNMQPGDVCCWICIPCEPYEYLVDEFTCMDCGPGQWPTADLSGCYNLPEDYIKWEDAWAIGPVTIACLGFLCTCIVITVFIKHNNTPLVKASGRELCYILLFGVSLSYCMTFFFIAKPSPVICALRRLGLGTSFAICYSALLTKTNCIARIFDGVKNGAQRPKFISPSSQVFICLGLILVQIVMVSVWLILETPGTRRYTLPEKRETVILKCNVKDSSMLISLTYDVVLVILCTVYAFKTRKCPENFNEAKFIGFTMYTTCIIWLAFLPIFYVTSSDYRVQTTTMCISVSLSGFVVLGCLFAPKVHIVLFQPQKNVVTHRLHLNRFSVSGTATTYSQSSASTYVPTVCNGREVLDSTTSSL
# In short: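 Cell line stably expressing rat mGlu3 with the promiscuous G-protein Gα15. Calcium mobilization with fluorescence read-out, inhibition of the glutamate response. Full concentration-response curves, top concentration 30 μM. % Glu Max is the response with 30 μM test compound as a percentage of the maximal response to 100 μM glutamate. Values averaged over n-3.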
# [6] = molecular target: Metabotropic glutamate receptor 2 (Rattus norvegicus) (UniProt P31421); test: Negative allosteric modulation of rat mGlu2 receptor assessed as calcium mobilization at 30 uM by cell based fluorescence assay; format: functional
# Sequence of Metabotropic glutamate receptor 2 (Rattus norvegicus) (P31421 19-872 limits assumed): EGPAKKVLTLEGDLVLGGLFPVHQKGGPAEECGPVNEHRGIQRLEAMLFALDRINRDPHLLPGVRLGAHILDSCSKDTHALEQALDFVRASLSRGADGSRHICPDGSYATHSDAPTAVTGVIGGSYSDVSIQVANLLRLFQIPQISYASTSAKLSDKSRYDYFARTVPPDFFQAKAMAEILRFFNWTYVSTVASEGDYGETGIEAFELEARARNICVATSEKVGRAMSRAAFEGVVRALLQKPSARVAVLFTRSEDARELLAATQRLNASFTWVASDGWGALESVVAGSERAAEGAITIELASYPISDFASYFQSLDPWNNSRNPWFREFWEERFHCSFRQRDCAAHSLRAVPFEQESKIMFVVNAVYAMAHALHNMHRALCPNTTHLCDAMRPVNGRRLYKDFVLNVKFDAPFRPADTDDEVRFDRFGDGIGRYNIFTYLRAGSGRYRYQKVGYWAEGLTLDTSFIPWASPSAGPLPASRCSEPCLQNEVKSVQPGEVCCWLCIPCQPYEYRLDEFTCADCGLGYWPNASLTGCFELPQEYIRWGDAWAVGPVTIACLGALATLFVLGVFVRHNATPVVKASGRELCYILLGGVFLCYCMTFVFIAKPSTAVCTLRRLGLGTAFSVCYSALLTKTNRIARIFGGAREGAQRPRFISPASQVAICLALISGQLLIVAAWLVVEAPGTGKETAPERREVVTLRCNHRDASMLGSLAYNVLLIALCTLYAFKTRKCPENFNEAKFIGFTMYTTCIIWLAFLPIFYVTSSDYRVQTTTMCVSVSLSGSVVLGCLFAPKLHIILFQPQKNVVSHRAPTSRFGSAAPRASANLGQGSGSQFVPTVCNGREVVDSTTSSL
# In short: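 Rat mGlu2 calcium mobilization assay with fluorescence read-out; full concentration-response curve analysis up to 30 μM top concentration.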
# [7] = Plasma clearance in rat at 0.2 mg/kg, iv administered as cassette dose; format: ADME, organism-based
# [8] = Volume of distribution at steady state in rat at 0.2 mg/kg, iv administered as cassette dose; format: ADME, organism-based; conditions: in vivo, read-out: Vdss
# [9] = Half life in rat at 0.2 mg/kg, iv administered as cassette dose; format: ADME, organism-based; conditions: in vivo
# [10] = molecular target: Metabotropic glutamate receptor 5 (Rattus norvegicus) (UniProt P31424); test: Positive allosteric modulation of rat mGlu5 receptor assessed as calcium mobilization by cell based fluorescence assay; format: functional
# Brain = test: Fraction unbound in rat brain; format: ADME, tissue-based
SMILES,Activity [1],pEC50 [2],Activity [3] [%],Fu (Plasma),Activity [4] [%],pIC50 [5],Activity [6],clearance [7] [mL/min/kg],Vd [8] [L/kg],half-life [9] [min],Activity [10],Fu (Brain)
C[C@@H]1CN(c2ccccc2Cl)C(=O)c2cc(COc3ccc(F)cn3)nn21,Active,6.00,8.78,0.054,1.37,6.85,–,–,–,–,–,–
C[C@@H]1CN(c2cc(F)ccc2F)C(=O)c2cc(COc3ccc(F)cn3)nn21,Active,< 5.00,18.8,0.089,2.62,6.91,–,–,–,–,–,–
C[C@@H]1CN(c2cccc(F)c2F)C(=O)c2cc(COc3ccc(F)cn3)nn21,Active,5.68,21,0.092,2.15,6.74,–,–,–,–,–,–
C[C@@H]1CN(c2ccc(F)cc2)C(=O)c2cc(COc3ccccn3)nn21,–,–,–,–,–,–,inactive,–,–,–,–,–
C[C@@H]1CN(c2ccccc2F)C(=O)c2cc(COc3ccc(F)cn3)nn21,Active,< 5.00,29.1,0.098,1.53,6.79,–,–,–,–,–,–
Cc1cccc(OCc2cc3n(n2)[C@H](C)CN(c2ccc(F)cc2)C3=O)n1,Active,5.65,2.47,–,1.12,5.63,–,–,–,–,–,–
CCOc1ccc(OCc2cc3n(n2)[C@H](C)CN(c2ccc(F)cc2)C3=O)cc1,–,< 4.52,–,0.005,3.39,5.94,–,82,2.2,32,–,–
C[C@@H]1CN(c2ccc(F)cn2)C(=O)c2cc(COc3ccc(F)cn3)nn21,Active,5.01,7,–,1.31,6.46,–,–,–,–,–,–
Cc1ccc(N2C[C@@H](C)n3nc(COc4ccc(F)cn4)cc3C2=O)cc1,Active,< 5.00,54.8,–,1.04,6.57,–,–,–,–,–,–
COc1ccccc1N1C[C@@H](C)n2nc(COc3ccc(Cl)cn3)cc2C1=O,Active,< 5.00,58.5,–,1.29,6.16,–,–,–,–,–,–
C[C@@H]1CN(c2cc(F)cc(C#N)c2)C(=O)c2cc(COc3ccc(Cl)cn3)nn21,–,5.98,28,0.045,1.92,6.50,–,13,2.2,194,Active,0.032
C[C@@H]1CN(c2cccc(F)n2)C(=O)c2cc(COc3ccc(Cl)cn3)nn21,Active,< 5.00,24.8,–,1.75,6.53,–,–,–,–,–,–
C[C@@H]1CN(c2cccnc2)C(=O)c2cc(COc3ccc(F)cn3)nn21,Active,< 5.00,46.3,–,0.64,6.36,–,–,–,–,–,–
Cc1cccc(OCc2cc3n(n2)[C@H](C)CN(c2ccc(F)cc2)C3=O)c1,Active,< 5.00,39.7,–,2.35,5.84,–,–,–,–,–,–
COc1ccccc1N1C[C@@H](C)n2nc(COc3ccc(F)cn3)cc2C1=O,Active,6.52,3.28,–,1.49,6.47,–,–,–,–,–,–
C[C@@H]1CN(c2cccc(F)c2)C(=O)c2cc(COc3ccc(F)cn3)nn21,Active,5.57,9.71,0.094,1.44,6.72,–,–,–,–,–,–
C[C@@H]1CN(c2c(F)cccc2F)C(=O)c2cc(COc3ccc(F)cn3)nn21,Active,5.91,50.8,0.064,1.49,6.74,–,–,–,–,–,–

SMILES,Activity [1],pEC50 [2],Activity [3] [%],Fu (Plasma),Activity [4] [%],pIC50 [5],Activity [6],clearance [7] [mL/min/kg],Vd [8] [L/kg],half-life [9] [min],Activity [10],Fu (Brain)
C[C@@H]1CN(c2ccc(F)cc2)C(=O)c2cc(COc3ccc(F)cc3)nn21,–,7.04,87,0.06,2.09,6.34,–,40,3.5,95,Active,–
COc1ccnc(OCc2cc3n(n2)[C@H](C)CN(c2ccc(F)cc2)C3=O)c1,Active,< 5.00,54.7,–,-0.18,5.43,–,–,–,–,–,–
C[C@@H]1CN(c2cccc(Cl)c2)C(=O)c2cc(COc3ccc(F)cn3)nn21,Active,5.73,19.2,0.034,2.3,6.84,–,–,–,–,–,–
COc1cccc(N2C[C@@H](C)n3nc(COc4ccc(F)cn4)cc3C2=O)c1,Active,< 5.00,59.7,–,1.02,6.70,–,–,–,–,–,–
C[C@@H]1CN(c2cncc(C#N)c2)C(=O)c2cc(COc3ccc(Cl)cn3)nn21,–,< 4.52,–,0.078,1.08,6.22,–,22,1.4,59,–,0.033
C[C@@H]1CN(c2cncc(F)c2)C(=O)c2cc(COc3ccc(Cl)cn3)nn21,–,< 4.52,–,0.092,1.85,6.32,–,50,1.9,30,–,–
C[C@@H]1CN(c2ccc(F)cc2)C(=O)c2cc(COc3ccc(F)cn3)nn21,Active,< 5.00,46.5,0.135,1.71,6.27,–,82,6.6,88,–,–
C[C@@H]1CN(c2cccnc2)C(=O)c2cc(COc3ccc(Cl)cn3)nn21,–,< 4.52,–,0.118,1.73,6.22,–,50,1.2,21,–,–
Cc1ccnc(OCc2cc3n(n2)[C@H](C)CN(c2ccc(F)cc2)C3=O)c1,Active,< 5.00,46.9,–,0.86,5.68,–,–,–,–,–,–
C[C@@H]1CN(c2ccc(F)cc2)C(=O)c2cc(COc3cc(C(F)(F)F)ccn3)nn21,Active,< 5.00,12.9,–,1.62,5.78,–,–,–,–,–,–
C[C@@H]1CN(c2cnccc2F)C(=O)c2cc(COc3ccc(Cl)cn3)nn21,–,< 4.52,–,0.085,1.45,6.32,–,–,–,–,–,–
C[C@@H]1CN(c2ccccn2)C(=O)c2cc(COc3ccc(F)cn3)nn21,Active,5.45,3.71,–,0.96,6.04,–,–,–,–,–,–
C[C@@H]1CN(c2ccc(F)cc2)C(=O)c2cc(COc3ccc(Cl)cn3)nn21,–,5.53,81.4,0.034,1.84,6.22,–,29,5.2,141,Active,–
Cc1cccc(N2C[C@@H](C)n3nc(COc4ccc(F)cn4)cc3C2=O)c1,Active,< 5.00,36.6,0.051,1.93,6.67,–,–,–,–,–,–
C[C@@H]1CN(c2ccccn2)C(=O)c2cc(COc3ccc(Cl)cn3)nn21,–,< 4.52,–,0.051,1.07,6.48,–,–,–,–,–,–
C[C@@H]1CN(c2ccc(F)cc2)C(=O)c2cc(COc3cccc(Cl)c3)nn21,Active,< 5.00,32.8,–,1.96,5.79,–,–,–,–,–,–
